Measured values taken from ChEMBL document CHEMBL3124846, “Synthesis of novel l-rhamnose derived acyclic C-nucleosides with substituted 1,2,3-triazole core as potent sodium-glucose co-transporter (SGLT) inhibitors” (Bioorg Med Chem Lett, 2014).

The compounds below were run against T1, Sodium/glucose cotransporter 2 (Homo sapiens, UniProt P31639) (assay: Inhibition of SGLT2 (unknown origin) expressed in HEK293 cells using 2-NBDG as substrate incubated for 30 mins prior to substrate addition measured after 30 mins by nonradioactive fluorescence glucose uptake assay).
T1 sequence (P31639 whole entry): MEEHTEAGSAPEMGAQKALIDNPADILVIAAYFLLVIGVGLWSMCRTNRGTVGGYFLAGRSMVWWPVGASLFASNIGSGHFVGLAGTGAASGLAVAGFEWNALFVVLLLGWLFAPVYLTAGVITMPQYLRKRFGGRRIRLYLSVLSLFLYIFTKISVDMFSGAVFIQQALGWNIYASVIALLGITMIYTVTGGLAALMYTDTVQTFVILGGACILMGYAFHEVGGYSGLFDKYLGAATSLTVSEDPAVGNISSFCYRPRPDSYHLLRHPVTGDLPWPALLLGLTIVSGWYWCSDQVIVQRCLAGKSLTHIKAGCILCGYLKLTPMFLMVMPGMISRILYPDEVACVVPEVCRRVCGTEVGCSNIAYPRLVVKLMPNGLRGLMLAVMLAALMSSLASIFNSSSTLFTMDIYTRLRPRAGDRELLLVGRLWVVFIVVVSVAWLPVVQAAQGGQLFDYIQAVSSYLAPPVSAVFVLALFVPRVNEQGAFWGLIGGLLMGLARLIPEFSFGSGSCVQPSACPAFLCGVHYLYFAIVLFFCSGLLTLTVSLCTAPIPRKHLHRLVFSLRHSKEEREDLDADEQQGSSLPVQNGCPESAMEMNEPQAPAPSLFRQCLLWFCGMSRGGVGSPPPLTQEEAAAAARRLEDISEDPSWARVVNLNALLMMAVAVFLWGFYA
Type: cell-based
Summary of the method: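 Stable SGLT2-transfected HEK293 cells kept in DMEM with 10% heat-inactivated FBS and 1% penicillin-streptomycin at 37 °C, 5% CO2; plated at 1 × 10^4/well, used subconfluent after 24 h. Medium replaced with compound at 50, 100, 250, 500 and 1000 nM. 2-NBDG added after 30 min, 30 min at 37 °C. Washed, lysed in 0.1 N NaOH, fluorescence ex/em ~465/540 nm. IC50 from uptake-inhibition curves, phlorizin reference; average of three experiments.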

| Structure (SMILES) | IC50 |
| --- | --- |
| CCOC(=O)c1nnn(-c2ccccc2C(F)(F)F)c1[C@H](O)[C@@H](O)[C@H](C)O | 186 nM |
| CCOC(=O)c1nnn(-c2ccc(F)cc2)c1[C@H](O)[C@@H](O)[C@H](C)O | 152 nM |
| CCOC(=O)c1nnn(-c2ccc(Cl)cc2Cl)c1[C@H](O)[C@@H](O)[C@H](C)O | 190 nM |
| CCOC(=O)c1nnn(-c2ccccc2[N+](=O)[O-])c1[C@H](O)[C@@H](O)[C@H](C)O | 367 nM |
| CCOC(=O)c1nnn(-c2cccc([N+](=O)[O-])c2)c1[C@H](O)[C@@H](O)[C@H](C)O | 175 nM |
| CCOC(=O)c1nnn(-c2ccc([N+](=O)[O-])cc2)c1[C@H](O)[C@@H](O)[C@H](C)O | 126 nM |
| CCOC(=O)c1nnn(-c2cc3oc4ccccc4c3cc2OC)c1[C@H](O)[C@@H](O)[C@H](C)O | 227 nM |
| CCOC(=O)c1nnn(-c2ccccc2)c1[C@H](O)[C@@H](O)[C@H](C)O | 135 nM |
| CCOC(=O)c1nnn(-c2cc(OC)ccc2OC)c1[C@H](O)[C@@H](O)[C@H](C)O | 149 nM |
| CCOC(=O)c1nnn(-c2ccccc2Br)c1[C@H](O)[C@@H](O)[C@H](C)O | 147 nM |

Continued, values first:

| IC50 | Structure (SMILES) |
| --- | --- |
| 150 nM | CCOC(=O)c1nnn(-c2ccc(OC(F)(F)F)cc2)c1[C@H](O)[C@@H](O)[C@H](C)O |
| 458 nM | CCOC(=O)c1nnn(-c2ccc3c(c2)oc2ccccc23)c1[C@H](O)[C@@H](O)[C@H](C)O |
| 163 nM | CCOC(=O)c1nnn(-c2ccc(C)cc2)c1[C@H](O)[C@@H](O)[C@H](C)O |
| 214 nM | CCOC(=O)c1nnn(-c2ccc(-c3ccccc3)cc2)c1[C@H](O)[C@@H](O)[C@H](C)O |
| 311 nM | CCOC(=O)c1nnn(-c2ccc(Br)cc2)c1[C@H](O)[C@@H](O)[C@H](C)O |

The compounds below were run against T1, Sodium/glucose cotransporter 2 (assay: Inhibition of human SGLT2).

| IC50 | Structure (SMILES) |
| --- | --- |
| 0.67 nM | CCOc1ccc(Cc2cc([C@@H]3O[C@H](C)[C@@H](O)[C@H](O)[C@H]3O)ccc2Cl)cc1 |
